# Reference: ChEMBL document CHEMBL1155230, “Synthesis, biological evaluation, and structure-activity relationships for 5-[(E)-2-arylethenyl]-3-isoxazolecarboxylic acid alkyl ester derivatives as valuable antitubercular chemotypes” (J Med Chem, 2009)
# pIC50: −log10 of the molar value.
# Assays:
# [1] = tested on: Mycobacterium tuberculosis; experiment: Antimycobacterial activity against Mycobacterium tuberculosis H37Rv replicating form by alamar blue assay; type: functional
# Procedure, shortened: (§1)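 M. tuberculosis H37Rv (ATCC 27294) was tested, in replicating form by MABA and in nonreplicating form by LORA, following published procedures. The value is the MIC, reported as the average of three individual determinations.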
# [2] = tested on: Mycobacterium tuberculosis; experiment: Antimycobacterial activity against non replicating persistent form of Mycobacterium tuberculosis H37Rv after 10 days by low oxygen recovery assay; type: functional; conditions: 240 h; procedure, shortened: as §1
# [3] = tested on: Vero; experiment: Cytotoxicity against african green monkey Vero cells after 72 hrs; type: cell-based; conditions: Chlorocebus sabaeus
# [4] = tested on: Escherichia coli; experiment: Antimicrobial activity against Escherichia coli; type: functional
# [5] = tested on: Mycolicibacterium smegmatis; experiment: Antimicrobial activity against Mycobacterium smegmatis; type: functional
# [6] = tested on: Staphylococcus aureus; experiment: Antimicrobial activity against Staphylococcus aureus; type: functional
# [7] = tested on: Candida albicans; experiment: Antimicrobial activity against Candida albicans; type: functional
SMILES,MIC90 [1] [µM],MIC90 [2] [µM],pIC50 [3],MIC [4] [µM],MIC [5] [µM],MIC [6] [µM],MIC [7] [µM]
CCOC(=O)c1cc(COc2cc(C(F)(F)F)nc3c(C(F)(F)F)cccc23)on1,0.9,12.2,,,,,
CCOC(=O)c1cc(/C=C/c2ccc(C(F)(F)F)cc2)on1,3.9,6.8,,,,,
CCOC(=O)c1cc(/C=C/c2ccccc2C(F)(F)F)on1,3.9,12.1,,,,,
CCOC(=O)c1cc(/C=C/c2ccco2)on1,7.9,50.2,< 3.89,,,,
CCOC(=O)c1cc(CCc2cc(O)cc(O)c2)on1,> 128,> 128,,,,,
CCOC(=O)c1cc(/C=C\c2cccc(OC)n2)on1,27.5,45.9,,,,,
CCOC(=O)c1cc(/C=C/c2c(Cl)ccc(C)c2F)on1,3.5,7,< 3.89,,,,
CCOC(=O)c1cc(/C=C/c2ccccc2CC)on1,0.98,2,< 3.89,,,,
CCCCOC(=O)c1cc(/C=C/c2ccc(OC)nc2)on1,2,6.7,,,,,
CCOC(=O)c1cc(/C=C/c2ccnc3ccccc23)on1,0.2,2.6,,,,,
CCOC(=O)c1cc(/C=C/c2ccc(C)c3ccccc23)on1,17.3,3.6,< 3.89,,,,
CCOC(=O)c1cc(/C=C/c2ccc(N3CCN(C)CC3)cc2)on1,15.2,37.4,,,,,
CCOC(=O)c1cc(/C=C/c2ccc(F)cc2F)on1,5.3,13.8,< 3.89,,,,
CCOC(=O)c1cc(/C=C/c2cc(Cl)cc(Cl)c2)on1,5.4,5.9,< 3.89,,,,
O=C(O)c1cc(/C=C/c2cccc(C(F)(F)F)c2)on1,> 128,> 128,,,,,
CCOC(=O)c1cc(/C=C/c2ccccc2)on1,11.7,18,,,,,
CCCCOC(=O)c1cc(/C=C/c2ccnc3ccc(OC)cc23)on1,1.1,1.8,< 3.89,,,,
CCOC(=O)c1cc(/C=C/c2cc(OCc3ccccc3)cc(OCc3ccccc3)c2)on1,6.3,4.7,< 3.89,,,,
CCOC(=O)c1cc(/C=C/c2ccsc2)on1,1.6,26.9,< 3.89,,,,
O=C(O)c1cc(/C=C/c2cccc3ccccc23)on1,> 128,> 128,,,,,
CCCCCCCCOC(=O)c1cc(/C=C/c2c(Cl)cncc2Cl)on1,10.9,9.2,< 3.89,,,,
CCCCCCC(C)OC(=O)c1cc(/C=C/c2c(Cl)cncc2Cl)on1 (stereo not given),8.3,24.2,< 3.89,,,,
CCOC(=O)c1cc(/C=C/c2cccc(OC)c2)on1,3.7,8.8,< 3.89,,,,
CCOC(=O)c1cc(/C=C/c2cc(F)cc(F)c2)on1,3.7,8.9,< 3.89,,,,
CCOC(=O)c1cc(/C=C/c2ccccc2SC)on1,0.96,7.8,< 3.89,,,,
CCOC(=O)c1cc(/C=C/c2cccc(N)c2)on1,7.5,20.7,< 3.89,,,,

SMILES,MIC90 [1] [µM],MIC90 [2] [µM],pIC50 [3],MIC [4] [µM],MIC [5] [µM],MIC [6] [µM],MIC [7] [µM]
CCOC(=O)c1cc(/C=C/c2cccc(C(C)C)c2)on1,3.1,8.3,< 3.89,,,,
CCOC(=O)c1cc(/C=C/c2cc(OC)cc(OC)c2)on1,2,3.6,< 3.89,,,,
CCOC(=O)c1cc(/C=C/c2ccc(OC)nc2)on1,1.4,86.6,< 3.89,,,,
CCOC(=O)c1cc(/C=C/c2cccc(Cl)c2)on1,2.3,6.7,< 3.89,,,,
CCOC(=O)c1cc(/C=C\c2cc(F)cc(F)c2)on1,29.2,12.3,< 3.89,,,,
CCC(CC)OC(=O)c1cc(/C=C/c2c(Cl)cncc2Cl)on1,7.9,8.9,< 3.89,,,,
CCOC(=O)c1cc(/C=C/c2cccc(C(F)(F)F)c2)on1,0.73,21.1,< 3.89,> 100,> 100,> 100,> 100
CCOC(=O)c1cc(/C=C/c2cccc(C)c2)on1,6.5,7.4,< 3.89,,,,
CCOC(=O)c1cc(/C=C/c2cccc3ccccc23)on1,1.6,4,< 3.89,,,,
Clc1cncc(Cl)c1/C=C/c1ccno1,> 128,> 128,,,,,
CCOC(=O)c1cc(/C=C/c2c(Cl)cccc2Cl)on1,2.5,3.5,,,,,
CCOC(=O)c1cc(CCc2cccc(C(F)(F)F)c2)on1,14.2,15.6,,,,,
CCOC(=O)c1cc(/C=C/c2ccc(OC)cc2F)on1,3.8,10.7,,,,,
CCOC(=O)c1cc(/C=C/c2cccc(O)c2)on1,7.8,28.7,< 3.89,,,,
O=C(OCCCC1CCCC1)c1cc(/C=C/c2c(Cl)cncc2Cl)on1,7.3,9.3,,,,,
CCOC(=O)c1cc(/C=C/c2cccc(OC)n2)on1,3.8,16,,,,,
CCOC(=O)c1cc(/C=C\c2cccc([N+](=O)[O-])c2)on1,5.4,10.9,< 3.89,,,,
CCOC(=O)c1cc(/C=C/c2c(Cl)cncc2Cl)on1,0.59,5.1,< 3.89,> 100,94.4,> 100,> 100
CCCCOC(=O)c1cc(/C=C/c2cccc(OC)c2)on1,1.8,7.6,,,,,
CCOC(=O)c1cc(/C=C/c2ccnc3ccc(OC)cc23)on1,0.4,1.1,,,,,
CCOC(=O)c1cc(/C=C/c2cccc([N+](=O)[O-])c2)on1,1.2,5.1,< 3.89,,,,
CCOC(=O)c1cc(/C=C/c2ccncc2)on1,15.5,52.4,< 3.89,,,,
NNC(=O)c1ccncc1 [ISONIAZID],0.84,> 128,3.89,,,,
COc1c(N2C[C@@H]3CCCN[C@@H]3C2)c(F)cc2c(=O)c(C(=O)O)cn(C3CC3)c12 [MOXIFLOXACIN],0.46,> 128,,,,,
CO[C@H]1/C=C/O[C@@]2(C)Oc3c(C)c(O)c4c(O)c(c(/C=N/N5CCN(C)CC5)c(O)c4c3C2=O)NC(=O)/C(C)=C\C=C\[C@H](C)[C@H](O)[C@@H](C)[C@@H](O)[C@@H](C)[C@H](OC(C)=O)[C@@H]1C [RIFAMPIN],0.1,1.9,,,,,
